# Assay results from different studies.
# Each line is one published result; the experiments were not run side by side.
# Target: Phosphatidylinositol 4-phosphate 3-kinase C2 domain-containing subunit alpha (PIK3C2A, Homo sapiens, UniProt O00443)
# Action: inhibitor
Structure (SMILES),observed,method,concentration,quantity,value
CC(C)CCn1c(SCC(=O)Nc2ccccc2C(F)(F)F)nc2nccnc2c1=O,enzyme activity,,10 µM,inhibition,84%
Cc1ccc(NC(=O)c2ccc(C)c(C(F)(F)F)c2)cc1C#Cc1nn(C2CCC(O)CC2)c2ncnc(N)c12 (stereo not drawn),cell-free assay,,10 µM,remaining signal,92%
Cc1cnc(NC2CCOCC2)nc1-n1cnc(C(=O)NC(CN)c2cc(F)cc(Cl)c2)c1 (stereo not drawn),enzyme activity,radiometric,1 µM,remaining activity,100%
C=CC(=O)Nc1cc(Nc2nccc(Nc3cc(Cl)c(F)cc3C(C)(C)O)n2)c(OC)cc1N1CC[C@@H](N(C)C)C1,enzyme activity,,1 µM,inhibition,-2%
Cc1ccc(C(=O)NCc2ccsc2)cc1C#Cc1cn(C(C)C)c2ncnc(N)c12,enzyme activity,,1 µM,activity vs control,98%
Cc1cc(NC(=O)c2cccc3cc(-c4cccc5[nH]nc(N)c45)ccc23)ccc1F,enzyme activity,,0.1 µM,activity vs control,108%
COc1cc(Cl)c(C(=O)N[C@@H](CN[C@H]2CC[C@@H](N)CC2)Cc2ccc(C#N)cc2)cc1-c1ccc(CN[C@H](C)c2ccc(C)cc2)o1,enzyme activity,,1 µM,remaining activity,93%
O=C(CSc1nc2nccnc2c(=O)n1CCc1ccccc1)Nc1ccccc1,enzyme activity,,10 µM,inhibition,93%
CN1CC(Oc2cnc(C#N)cc2-c2ccn3nc(NC(=O)C4CC4)cc3c2)C1,enzyme activity,,1 µM,inhibition,-4%
